Measured values: ChEMBL document CHEMBL1149097, “Orally active antimalarials: hydrolytically stable derivatives of 10-trifluoromethyl anhydrodihydroartemisinin” (J Med Chem, 2004)
Values after ≈ are worked out from the molar mass of the structure shown.

Legend:
Mus musculus [1] = assay: In vivo antimalarial activity against Plasmodium berghei NK173 in mice (Mus musculus) by intraperitoneal route at a concentration of 35.5 uM/kg at day 4; assay type: functional
Method in brief: (§1)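 Female CD1 mice (18-20 g) were infected with P. berghei NK 173 at (1-5) × 10^6 parasitized red cells, following the Peters test. Groups held 5-10 mice. Drug was given intraperitoneally at 35.5 µmol·kg⁻¹. Survival was followed to 20 days postinfection.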

Plasmodium falciparum [2] = assay: In vitro inhibitory concentration against chloroquine-resistant Plasmodium falciparum FcB1; assay type: functional, organism-based
Method in brief: (§2)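 [3H]hypoxanthine uptake assay on chloroquine-resistant P. falciparum FcB1 (Colombia) and W2 (Indochina) in continuous human erythrocyte culture. Ring-stage synchronized parasites at 0.5% parasitemia and 1% final hematocrit received serially diluted drug, with methanol or DMSO at no more than 0.1% final. Plates ran 42 h at 37 °C in a candle jar, then freeze-thaw, harvest and scintillation counting. IC50 came from nonlinear regression of log dose-response, from at least three experiments.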

Mus musculus [3] = assay: Percentage reduction of parasitaemia at day 4 at a concentration of 10 mg/kg by subcutaneous administration; assay type: functional
Method in brief: (§3)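 P. berghei N infection in mice, with drug given subcutaneously or orally, per the Peters protocol. Parasitemia was read on day 4 and expressed as percent reduction at 10 mg/kg. ED50 and ED90 in mg/kg were derived from the same test.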

Mus musculus [4] = assay: In vivo effective dose evaluated against Plasmodium berghei N by subcutaneous administration in mice (Mus musculus); assay type: functional; details: sc; method in brief: as §3
Mus musculus [5] = assay: In vivo effective dose evaluated against Plasmodium berghei N by peroral administration in mice (Mus musculus); assay type: functional; details: po; method in brief: as §3
Mus musculus [6] = assay: In vivo antimalarial activity against Plasmodium berghei NK 173 in mice (Mus musculus) by intraperitoneal route at a concentration of 35.5 uM/kg at day 12; assay type: functional; method in brief: as §1
Mus musculus [7] = assay: In vivo effective dose was evaluated against Plasmodium berghei N by peroral administration in mice (Mus musculus); assay type: functional; details: po; method in brief: as §3
Mus musculus [8] = assay: In vivo effective dose was evaluated against Plasmodium berghei N by subcutaneous administration in mice (Mus musculus); assay type: functional; details: sc; method in brief: as §3
Mus musculus [9] = assay: Compound was evaluated for percentage reduction of parasitaemia at day 4 at a concentration of 10 mg/kg by peroral administration; assay type: functional; details: route oral; method in brief: as §3
Plasmodium falciparum [10] = assay: In vitro inhibitory concentration against chloroquine-resistant Plasmodium falciparum W2; assay type: functional, organism-based; method in brief: as §2
Mus musculus [11] = assay: In vivo antimalarial activity against Plasmodium berghei NK 173 in mice (Mus musculus) by intraperitoneal route at a concentration of 35.5 uM/kg at day 5; assay type: functional; method in brief: as §1
Mus musculus [12] = assay: In vivo effective dose was evaluated against Plasmodium berghei N by sub cutaneous administration in mice (Mus musculus); assay type: functional; method in brief: as §3
Mus musculus [13] = assay: In vivo antimalarial activity against Plasmodium berghei NK173 in mice (Mus musculus) by intraperitoneal route at a concentration of 35.5 uM/kg at day 11; assay type: functional; method in brief: as §1
[14] = Log D value between octanol and PBS at pH7.4; assay type: physicochemical; details: pH 7.4
[15] = Solubility in oral formulation was determined after incubation at 25 degree C; assay type: physicochemical
[16] = pKa value was determined; assay type: physicochemical
[17] = Solubility in PBS AT pH 7.4 was determined after incubation at 25 degree C; assay type: physicochemical
[18] = Solubility in iv formulation was determined after incubation at 25 degree C
[19] = Plasma clearance following 10 mg/kg intravenous or 50 mg/kg oral dosing in rats; assay type: ADME, organism-based; details: rat, read-out: Activity
Method in brief: (§4)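 Male Sprague-Dawley rats (280-320 g) were cannulated the day before, then fasted with free access to water, n = 2 per route. The iv dose was nominally 10 mg/kg, about 3 mg/mL in 10% ethanol/15 mM citrate-buffered 0.1 M Captisol, pH 3, infused over 5 min. The oral dose was nominally 50 mg/kg, given by gavage as a suspension in 0.5% HPMC, 0.5% benzyl alcohol and 0.4% Tween 80 in 0.9% NaCl. Carotid blood was sampled over 8 h, and plasma was quantified by HPLC/MS.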

[20] = Oral bioavailability in rat (dose 10 mg/kg i.v. and 50 mg/kg p.o.); assay type: ADME, organism-based; details: in vivo; method in brief: as §4
[21] = Volume of distribution following 10 mg/kg intravenous or 50 mg/kg oral dosing in rats was determined; assay type: ADME, organism-based; details: rat, in vivo; read-out: Activity; method in brief: as §4
[22] = Partition coefficient between octanol and water (logP); assay type: physicochemical
Mus musculus [23] = assay: In vivo antimalarial activity against Plasmodium berghei NK 173 in mice (Mus musculus) by intraperitoneal route at a concentration of 35.5 uM/kg at day 10; assay type: functional; method in brief: as §1

## C[C@@H]1CC[C@H]2C(CO)=C(C(F)(F)F)O[C@@H]3OC4(C)CCC1[C@]32OO4 (single isomer, unassigned)
Mus musculus [1]
  Parasitemia: 40%
Plasmodium falciparum [2]
  IC50: 7.5 nM

## CC1=CO[C@@H]2OC3(C)CC[C@H]4[C@H](C)CC[C@@H]1[C@@]24OO3 (single isomer, unassigned) [ANHYDRODIHYDROARTEMISININ]
Mus musculus [1]
  Parasitemia: 18%
Plasmodium falciparum [2]
  IC50: 20 nM

## C=CCOCC1=C(C(F)(F)F)O[C@@H]2OC3(C)CC[C@H]4[C@H](C)CC[C@@H]1[C@@]24OO3 (single isomer, unassigned)
Plasmodium falciparum [2]
  IC50: 6 nM

## C[C@@H]1CC[C@H]2C(CN3CCOCC3)=C(C(F)(F)F)O[C@@H]3OC4(C)CCC1[C@]32OO4 (single isomer, unassigned)
Mus musculus [3]
  Reduction: 98.1%
Mus musculus [4]
  ED90: < 10 mg/kg
Mus musculus [1]
  Parasitemia: 18%
Mus musculus [5]
  ED50: < 10 mg/kg
Mus musculus [6]
  Parasitemia: 45%
Mus musculus [7]
  ED90: < 10 mg/kg
Mus musculus [8]
  ED50: < 10 mg/kg
Mus musculus [9]
  Reduction: 93.3%
Plasmodium falciparum [2]
  IC50: 3.1 nM

## CCNCC1=C(C(F)(F)F)O[C@@H]2O[C@]3(C)CCC4[C@H](C)CC[C@@H]1[C@]42OO3 (stereo partly drawn)
Plasmodium falciparum [10]
  IC50: 13.4 nM
Mus musculus [3]
  Reduction: 98.1%
Mus musculus [4]
  ED90: < 10 mg/kg
Mus musculus [11]
  Parasitemia: 5%
Mus musculus [5]
  ED50: < 10 mg/kg
Mus musculus [12]
  ED50: < 10 mg/kg
Mus musculus [13]
  Parasitemia: 66%
Mus musculus [7]
  ED90: < 10 mg/kg
Mus musculus [9]
  Reduction: 96%

## C[C@@H]1CC[C@H]2C(CN=[N+]=[N-])=C(C(F)(F)F)O[C@@H]3OC4(C)CC[C@@H]1[C@]32OO4 (single isomer, unassigned)
Plasmodium falciparum [2]
  IC50: 10 nM

## COC(=O)C(C(=O)OC)C1=C(C(F)(F)F)O[C@@H]2OC3(C)CCC4[C@H](C)CC[C@@H]1[C@]42OO3 (single isomer, unassigned)
Plasmodium falciparum [10]
  IC50: > 1000 nM

## CCOCC1=C(C(F)(F)F)O[C@@H]2OC3(C)CC[C@H]4[C@H](C)CC[C@@H]1[C@@]24OO3 (single isomer, unassigned)
Plasmodium falciparum [10]
  IC50: 25 nM
Mus musculus [3]
  Reduction: 100%
Mus musculus [4]
  ED90: < 10 mg/kg
Mus musculus [1]
  Parasitemia: 0.4%
Mus musculus [12]
  ED50: < 10 mg/kg
Mus musculus [13]
  Parasitemia: 30%
Mus musculus [9]
  Reduction: 15.6%

## C[C@@H]1CC[C@H]2C(CN3CCN(CCO)CC3)=C(C(F)(F)F)O[C@@H]3OC4(C)CC[C@@H]1[C@]32OO4 (single isomer, unassigned)
Plasmodium falciparum [10]
  IC50: 15.2 nM
Mus musculus [3]
  Reduction: 100%
[14]
  logD: 3.46
Mus musculus [4]
  ED90: < 10 mg/kg
Mus musculus [11]
  Parasitemia: 0.5%
[15]
  solubility: 676 µg/mL (≈ 1460 µM)
[16]
  pKa: 6.59
[17]
  solubility: 234 µg/mL (≈ 507 µM)
[18]
  solubility: > 3000 µg/mL
Mus musculus [5]
  ED50: < 10 mg/kg
[19]
  clearance: 149 mL/min/kg
[20]
  bioavailability: 34.6%
[21]
  Vd: 11.8 L/kg
Mus musculus [12]
  ED50: < 10 mg/kg
Mus musculus [13]
  Parasitemia: 37%
[22]
  logP: 3.52
Mus musculus [7]
  ED90: < 10 mg/kg
Mus musculus [9]
  Reduction: 100%

## C[C@@H]1CC[C@H]2C(CNS(C)(=O)=O)=C(C(F)(F)F)O[C@@H]3OC4(C)CC[C@@H]1[C@]32OO4 (single isomer, unassigned)
Plasmodium falciparum [2]
  IC50: 20 nM

## CO[C@H]1O[C@@H]2O[C@@]3(C)CC[C@H]4[C@H](C)CC[C@@H]([C@H]1C)[C@@]24OO3 [ARTEMETHER]
Mus musculus [1]
  Parasitemia: 0%
[15]
  solubility: 256 µg/mL (≈ 858 µM)
[17]
  solubility: 63.4 µg/mL (≈ 212 µM)
[18]
  solubility: 4700 µg/mL (≈ 15800 µM)
[19]
  clearance: 114 mL/min/kg
[20]
  bioavailability: 1.4%
[21]
  Vd: 8.4 L/kg
Mus musculus [13]
  Parasitemia: 32%
Plasmodium falciparum [2]
  IC50: 3.5 nM

## C[C@H]1[C@H](OC(=O)CCC(=O)O)O[C@@H]2O[C@@]3(C)CC[C@H]4[C@H](C)CC[C@@H]1[C@@]24OO3 [ARTESUNATE]
Mus musculus [3]
  Reduction: 90%
Mus musculus [4]
  ED90: 10.5 mg/kg
Mus musculus [5]
  ED50: 5.4 mg/kg
Mus musculus [12]
  ED50: 2.8 mg/kg
Mus musculus [7]
  ED90: 15.3 mg/kg

## C[C@@H]1CC[C@H]2C(COCc3ccccc3)=C(C(F)(F)F)O[C@@H]3OC4(C)CC[C@@H]1[C@]32OO4 (single isomer, unassigned)
Plasmodium falciparum [10]
  IC50: 20 nM

## CNCC1=C(C(F)(F)F)O[C@@H]2OC3(C)CC[C@H]4[C@H](C)CC[C@@H]1[C@@]24OO3 (single isomer, unassigned)
Plasmodium falciparum [2]
  IC50: 9.2 nM

## COCCOCC1=C(C(F)(F)F)O[C@@H]2OC3(C)CC[C@H]4[C@H](C)CC[C@@H]1[C@@]24OO3 (single isomer, unassigned)
Mus musculus [1]
  Parasitemia: 6%
Plasmodium falciparum [2]
  IC50: 2.7 nM

## CC(=O)OCC1=C(C(F)(F)F)O[C@@H]2OC3(C)CC[C@H]4[C@H](C)CC[C@@H]1[C@@]24OO3 (single isomer, unassigned)
Plasmodium falciparum [2]
  IC50: 1.7 nM

## C[C@@H]1CC[C@H]2C(CN)=C(C(F)(F)F)O[C@@H]3OC4(C)CC[C@@H]1[C@]32OO4 (single isomer, unassigned)
Mus musculus [1]
  Parasitemia: 0.7%
Plasmodium falciparum [2]
  IC50: 4.4 nM

## CC1=C(C(F)(F)F)O[C@@H]2OC3(C)CC[C@H]4[C@H](C)CC[C@@H]1[C@@]24OO3 (single isomer, unassigned)
Mus musculus [1]
  Parasitemia: 0%
Mus musculus [13]
  Parasitemia: 34%
Plasmodium falciparum [2]
  IC50: 6 nM

## C[C@@H]1CC[C@H]2C(COCC(O)CO)=C(C(F)(F)F)O[C@@H]3OC4(C)CCC1[C@]32OO4 (single isomer, unassigned)
Plasmodium falciparum [2]
  IC50: 3.7 nM

## C[C@@H]1CC[C@H]2C(CNCCN)=C(C(F)(F)F)O[C@@H]3O[C@]4(C)CCC1[C@]32OO4 (stereo partly drawn)
Mus musculus [1]
  Parasitemia: 0%
Mus musculus [23]
  Parasitemia: 25%
Plasmodium falciparum [2]
  IC50: 1.2 nM

## C[C@@H]1CC[C@H]2C(CC(C(=O)O)C(=O)O)=C(C(F)(F)F)O[C@@H]3O[C@]4(C)CC[C@@H]1[C@]32OO4
Plasmodium falciparum [10]
  IC50: > 1000 nM

## Cc1ccc(S(=O)(=O)NCC2=C(C(F)(F)F)O[C@@H]3OC4(C)CC[C@H]5[C@H](C)CC[C@@H]2[C@@]35OO4)cc1 (single isomer, unassigned)
Plasmodium falciparum [2]
  IC50: 19.1 nM

## C[C@@H]1CC[C@H]2C(COCCO)=C(C(F)(F)F)O[C@@H]3OC4(C)CC[C@@H]1[C@]32OO4 (single isomer, unassigned)
Mus musculus [1]
  Parasitemia: 2%
Plasmodium falciparum [2]
  IC50: 2.4 nM
